Source: ChEMBL document CHEMBL1140012, “Rapid hit to lead evaluation of pyrazolo[3,4-d]pyrimidin-4-one as selective and orally bioavailable mGluR1 antagonists” (Bioorg Med Chem Lett, 2007)
In brackets after ≈: the same amount, converted by molar mass.

Experiments:
[1] = Permeability of the compound; type: ADME; details: not told; read-out: permeability
Procedure, shortened: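 Passive membrane permeability was measured and reported in ×10^-6 cm/s.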

[2] = Aqueous solubility of the compound; type: physicochemical; details: buffer
[3] = target: Metabotropic glutamate receptor 1 (Homo sapiens, UniProt Q13255); assay: Antagonist activity at human mGluR1 receptor expressed in […] cells assessed as inhibition of glutamate-induced calcium flux by FLIPR assay; type: functional, cell-based
Metabotropic glutamate receptor 1, sequence (Q13255 whole entry): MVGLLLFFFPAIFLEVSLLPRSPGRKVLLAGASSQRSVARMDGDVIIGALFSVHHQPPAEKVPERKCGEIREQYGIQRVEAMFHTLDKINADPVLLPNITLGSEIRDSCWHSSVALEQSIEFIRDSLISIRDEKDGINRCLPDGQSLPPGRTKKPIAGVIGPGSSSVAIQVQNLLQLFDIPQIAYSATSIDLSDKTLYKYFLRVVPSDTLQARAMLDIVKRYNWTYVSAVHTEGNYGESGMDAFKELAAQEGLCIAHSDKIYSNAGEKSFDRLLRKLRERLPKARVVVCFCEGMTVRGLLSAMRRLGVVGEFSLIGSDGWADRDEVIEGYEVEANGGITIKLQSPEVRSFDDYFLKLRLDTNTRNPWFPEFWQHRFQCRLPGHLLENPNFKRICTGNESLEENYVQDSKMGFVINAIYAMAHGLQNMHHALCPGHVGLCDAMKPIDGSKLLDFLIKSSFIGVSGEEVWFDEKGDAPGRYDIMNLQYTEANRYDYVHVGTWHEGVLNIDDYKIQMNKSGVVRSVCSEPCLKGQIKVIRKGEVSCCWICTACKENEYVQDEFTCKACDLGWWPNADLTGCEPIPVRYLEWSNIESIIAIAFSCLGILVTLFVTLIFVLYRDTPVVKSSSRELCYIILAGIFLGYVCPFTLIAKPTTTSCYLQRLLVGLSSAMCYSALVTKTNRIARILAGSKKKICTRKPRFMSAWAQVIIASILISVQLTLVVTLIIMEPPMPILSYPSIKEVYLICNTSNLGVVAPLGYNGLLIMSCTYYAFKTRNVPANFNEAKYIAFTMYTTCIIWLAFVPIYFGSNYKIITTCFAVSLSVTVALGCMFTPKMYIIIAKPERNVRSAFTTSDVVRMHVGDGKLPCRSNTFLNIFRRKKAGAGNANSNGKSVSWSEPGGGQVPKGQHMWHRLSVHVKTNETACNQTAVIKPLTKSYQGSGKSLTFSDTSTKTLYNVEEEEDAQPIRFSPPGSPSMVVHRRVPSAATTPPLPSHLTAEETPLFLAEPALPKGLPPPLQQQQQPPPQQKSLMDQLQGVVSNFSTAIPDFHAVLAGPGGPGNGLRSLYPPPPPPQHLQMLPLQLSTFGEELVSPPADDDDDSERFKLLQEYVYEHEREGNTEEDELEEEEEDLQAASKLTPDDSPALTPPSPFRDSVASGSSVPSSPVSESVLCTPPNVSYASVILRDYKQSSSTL
Procedure, shortened: (§1)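 1321N1 cells transfected with human mGluR1 or human mGluR5 and co-expressing rat GLAST were used in a FLIPR calcium influx assay. Calcium flux was induced by 10 μM glutamate. IC50 is the concentration blocking 50% of that flux, given as the mean ± SEM of at least three determinations.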

[4] = Metabolic stability assessed as intrinsic clearance in rat liver microsomes; type: ADME, Microsome
Procedure, shortened: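 Intrinsic clearance was measured in rat liver microsomes and reported as scaled intrinsic clearance.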

[5] = target: Metabotropic glutamate receptor 5 (Homo sapiens, UniProt P41594); assay: Antagonist activity at human mGluR5 receptor expressed in […] cells assessed as inhibition of glutamate-induced calcium flux by FLIPR assay; type: functional, cell-based; procedure, shortened: as §1
Metabotropic glutamate receptor 5, sequence (P41594 whole entry): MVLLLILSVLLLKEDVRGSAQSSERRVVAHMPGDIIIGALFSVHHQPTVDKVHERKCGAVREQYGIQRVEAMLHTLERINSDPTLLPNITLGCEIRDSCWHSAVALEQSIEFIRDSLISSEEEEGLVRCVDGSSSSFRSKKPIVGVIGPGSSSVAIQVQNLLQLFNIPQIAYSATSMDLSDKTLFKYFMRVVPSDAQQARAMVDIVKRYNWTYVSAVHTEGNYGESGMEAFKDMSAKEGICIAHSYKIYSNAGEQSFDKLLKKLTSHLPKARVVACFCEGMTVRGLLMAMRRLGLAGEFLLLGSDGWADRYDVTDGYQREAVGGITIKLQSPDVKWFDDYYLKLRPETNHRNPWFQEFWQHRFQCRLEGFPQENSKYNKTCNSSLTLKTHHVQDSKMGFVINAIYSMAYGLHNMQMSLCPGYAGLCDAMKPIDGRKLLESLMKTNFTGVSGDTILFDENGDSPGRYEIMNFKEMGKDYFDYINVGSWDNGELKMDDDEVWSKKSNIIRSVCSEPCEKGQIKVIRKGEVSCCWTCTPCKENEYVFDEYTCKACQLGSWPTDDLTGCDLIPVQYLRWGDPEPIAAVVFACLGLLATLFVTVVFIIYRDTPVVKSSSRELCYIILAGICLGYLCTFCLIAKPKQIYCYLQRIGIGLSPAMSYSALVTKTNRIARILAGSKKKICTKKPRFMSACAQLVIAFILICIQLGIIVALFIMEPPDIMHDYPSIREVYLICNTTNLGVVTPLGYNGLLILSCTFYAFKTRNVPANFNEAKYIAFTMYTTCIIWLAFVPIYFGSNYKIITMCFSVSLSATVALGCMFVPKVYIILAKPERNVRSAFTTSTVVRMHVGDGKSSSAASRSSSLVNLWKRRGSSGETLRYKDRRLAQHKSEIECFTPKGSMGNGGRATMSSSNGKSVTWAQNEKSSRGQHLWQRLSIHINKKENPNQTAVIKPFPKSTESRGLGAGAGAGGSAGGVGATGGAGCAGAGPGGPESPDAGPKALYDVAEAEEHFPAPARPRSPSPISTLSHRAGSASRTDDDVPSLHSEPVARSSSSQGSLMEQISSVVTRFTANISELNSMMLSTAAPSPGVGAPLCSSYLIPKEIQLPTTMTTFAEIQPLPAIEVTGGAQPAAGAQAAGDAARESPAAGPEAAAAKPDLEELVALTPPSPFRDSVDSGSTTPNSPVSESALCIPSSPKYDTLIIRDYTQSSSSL

[6] = system: Rattus norvegicus; assay: (§2) Half life in Sprague-Dawley rat at 1 mg/kg, ip; type: ADME, organism-based; set-up: dose 1 mg/kg, route intraperitoneal; details: in vivo
[7] = Half life in Sprague-Dawley rat at 1 mg/kg, iv; type: ADME, organism-based; set-up: dose 1 mg/kg, route intravenous; details: in vivo
[8] = Volume of distribution at terminal phase in Sprague-Dawley rat at 1 mg/kg, iv; type: ADME, organism-based; set-up: dose 1 mg/kg, route intravenous; details: in vivo, read-out: Vbeta
[9] = system: Rattus norvegicus; assay: (§3) Tmax in Sprague-Dawley rat at 1 mg/kg, ip; type: ADME, organism-based; set-up: dose 1 mg/kg, route intraperitoneal; details: in vivo
[10] = Tmax in Sprague-Dawley rat at 1 mg/kg, po; type: ADME, organism-based; set-up: dose 1 mg/kg, route oral; details: in vivo
[11] = Half life in Sprague-Dawley rat at 1 mg/kg, po; type: ADME, organism-based; set-up: dose 1 mg/kg, route oral; details: in vivo
[12] = AUC in Sprague-Dawley rat at 1 mg/kg, iv; type: ADME, organism-based; set-up: dose 1 mg/kg, route intravenous; details: plasma
[13] = system: Rattus norvegicus; assay: (§4) Cmax in Sprague-Dawley rat at 1 mg/kg, ip; type: ADME, organism-based; set-up: dose 1 mg/kg, route intraperitoneal; details: in vivo
[14] = system: Rattus norvegicus; assay: Clearance in Sprague-Dawley rat at 1 mg/kg, iv; type: ADME, organism-based; set-up: dose 1 mg/kg, route intravenous; details: in vivo
[15] = Bioavailability in Sprague-Dawley rat at 1 mg/kg, ip; type: ADME, organism-based; details: in vivo
[16] = AUC in Sprague-Dawley rat at 1 mg/kg, po; type: ADME, organism-based; set-up: dose 1 mg/kg, route oral; details: plasma
[17] = Cmax in Sprague-Dawley rat at 1 mg/kg, po; type: ADME, organism-based; set-up: dose 1 mg/kg, route oral; details: in vivo
[18] = Oral bioavailability in Sprague-Dawley rat at 1 mg/kg; type: ADME, organism-based; details: in vivo
[19] = system: Rattus norvegicus; assay: (§5) AUC in Sprague-Dawley rat at 1 mg/kg, ip; type: ADME, organism-based, Plasma; set-up: dose 1 mg/kg, route intraperitoneal; details: in vivo
[20] = as §2; type: ADME, organism-based; set-up: dose 1 mg/kg, route intraperitoneal; details: Sprague-Dawley, in vivo
[21] = as §3; type: ADME, organism-based; set-up: dose 1 mg/kg, route intraperitoneal; details: Sprague-Dawley, in vivo
[22] = as §4; type: ADME, organism-based; set-up: dose 1 mg/kg, route intraperitoneal; details: Sprague-Dawley, in vivo
[23] = as §5; type: ADME, organism-based, Plasma; set-up: dose 1 mg/kg, route intraperitoneal; details: Sprague-Dawley, plasma

Papp [1] | solubility [2] | IC50 [3] | CLint scaled [4] | IC50 [5] | SMILES | also measured
21.4 ×10⁻⁶ cm/s | 73 µM (≈ 24.7 µg/mL) | 230 nM | 66.7 mL/min/kg | > 100000 nM | Cc1nc2c(cnn2-c2cccnc2)c(=O)n1-c1ccc(Cl)cc1 | –
– | – | 2400 nM | – | > 100000 nM | Cc1nc2c(cnn2-c2ccccc2)c(=O)n1-c1ccc(O)cc1 | –
13.4 ×10⁻⁶ cm/s | 30 µM (≈ 10.5 µg/mL) | 180 nM | 400 mL/min/kg | > 100000 nM | Cc1cccc(-n2ncc3c(=O)n(-c4ccc(Cl)cc4)c(C)nc32)c1 | –
– | – | 350 nM | – | 9500 nM | Cc1ccccc1-n1ncc2c(=O)n(-c3ccc(Cl)cc3)c(C)nc21 | –
5.6 ×10⁻⁶ cm/s | 11 µM (≈ 4.08 µg/mL) | 220 nM | 183 mL/min/kg | > 100000 nM | Cc1nc2c(cnn2-c2cccc(Cl)c2)c(=O)n1-c1ccc(Cl)cc1 | –
– | – | > 100000 nM | – | > 100000 nM | Cc1nc2c(cnn2CC2CCCCC2)c(=O)n1-c1ccc(Cl)cc1 | –
– | – | > 100000 nM | – | – | Cc1nc2c(cnn2-c2ccccc2)c(=O)n1-c1cccc(Cl)c1 | –
– | – | > 100000 nM | – | > 100000 nM | Cc1nc2c(cnn2-c2ccccc2)c(=O)n1-c1ccc(S(N)(=O)=O)cc1 | –
– | – | 1410 nM | – | > 100000 nM | Cc1nc2c(cnn2-c2ccc(S(N)(=O)=O)cc2)c(=O)n1-c1ccc(Cl)cc1 | –
– | – | 9800 nM | – | > 100000 nM | Cc1nc2c(cnn2-c2cncnc2)c(=O)n1-c1ccc(Cl)cc1 | –
– | – | 760 nM | – | – | Cc1nc2c(cnn2-c2ccccc2)c(=O)n1C1CCCCCC1 | –
– | – | 1100 nM | – | > 100000 nM | Cc1nc2c(cnn2-c2ccc(Cl)cc2)c(=O)n1-c1ccc(Cl)cc1 | –
19.4 ×10⁻⁶ cm/s | 14 µM (≈ 5.34 µg/mL) | 78 nM | 115 mL/min/kg | > 100000 nM | Cc1nc2c(cnn2-c2ccccc2)c(=O)n1-c1ccc(Br)cc1 | t1/2 [6]: 0.25 h; half-life [7]: 2.5 h; Vd [8]: 3.1 L/kg; Tmax [9]: 0.25 h; Tmax [10]: 1.3 h; half-life [11]: 1.3 h; AUC [12]: 1280 ng·h/mL; Cmax [13]: 170 ng/mL; clearance [14]: 13.3 mL/min/kg; bioavailability [15]: 30%; AUC [16]: 100 ng·h/mL; Cmax [17]: 30 ng/mL; bioavailability [18]: 8%; AUC [19]: 389 ng·h/mL
29.6 ×10⁻⁶ cm/s | 18 µM (≈ 6.06 µg/mL) | 242 nM | 117 mL/min/kg | 9600 nM | Cc1nc2c(cnn2-c2ccccc2)c(=O)n1-c1ccc(Cl)cc1 | –
– | – | > 100000 nM | – | > 100000 nM | Cc1nc2c(cnn2-c2cnccn2)c(=O)n1-c1ccc(Cl)cc1 | –
– | – | > 100000 nM | – | > 100000 nM | Cc1nc2c(cnn2-c2ccccn2)c(=O)n1-c1ccc(Cl)cc1 | –
– | – | > 100000 nM | – | > 100000 nM | Cc1nc2c(cnn2-c2ccccc2)c(=O)n1-c1ccc(OC(F)(F)F)cc1 | –
– | 18 µM (≈ 6.39 µg/mL) | 800 nM | 183 mL/min/kg | > 100000 nM | Cc1nc2c(cnn2-c2ccccc2)c(=O)n1-c1ccc(Cl)c(F)c1 | –
17.6 ×10⁻⁶ cm/s | 42 µM (≈ 17.5 µg/mL) | 127 nM | < 41.7 mL/min/kg | > 100000 nM | Cc1nc2c(cnn2-c2cccc(S(N)(=O)=O)c2)c(=O)n1-c1ccc(Cl)cc1 | half-life [20]: 1.7 h; half-life [7]: 1.5 h; Vd [8]: 0.4 L/kg; Tmax [21]: 1.7 h; Tmax [10]: 1.2 h; half-life [11]: 1.2 h; AUC [12]: 6150 ng·h/mL; Cmax [22]: 1540 ng/mL; clearance [14]: 3.33 mL/min/kg; AUC [16]: 6240 ng·h/mL; Cmax [17]: 2100 ng/mL; AUC [23]: 7790 ng·h/mL
– | – | 240 nM | – | 3600 nM | Cc1nc2c(cnn2-c2ccccc2)c(=O)n1N1CCCCCC1 | –
– | – | 520 nM | – | > 100000 nM | Cc1nc2c(cnn2C2CCCCCC2)c(=O)n1-c1ccc(Cl)cc1 | –
5.49 ×10⁻⁶ cm/s | 19 µM (≈ 5.88 µg/mL) | 91 nM | 1800 mL/min/kg | 2800 nM | Cc1nc2c(cnn2-c2ccccc2)c(=O)n1N1CCCCC1 | –
